In publication PMC10338367 (Heliyon, 2023):

What was measured:
[1] = test system: A172 human glioblastoma cells; assay: WST cell viability assay, A172; type: cell-based
Method in brief: (§1)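 Cells (MEM, 10% FBS, 37 °C, 5% CO₂) were seeded at 3 × 10³/well and pre-incubated 24 h. They were treated with test compound at 0.16, 0.8, 4, 20 or 100 μM for 24, 48 or 72 h, with DMSO as vehicle control. WST-1 was then added for 4 h at 37 °C and absorbance read at 516 nm (reference 600 nm). Viability was taken relative to untreated cells and IC50 read from dose-response curves at each time; ≥3 independent experiments.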

[2] = test system: LN229 human glioblastoma cells; assay: WST cell viability assay, LN229; type: cell-based
Method in brief: as §1

[3] = test system: normal human astrocytes (NHA); assay: WST cell viability assay, NHA; type: cell-based
Method in brief: as §1

A172 cells = assay: Flow cytometry analysis of cell cycle and apoptosis; type: cell-based, human; conditions: for G0-G1, percentage of cells / Sub G1, percentage of cells: A172, 4 μM
Method in brief: (§2)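 Cells from MD Anderson were grown in MEM with 10% FBS, penicillin-streptomycin and 1% glutamine at 37 °C, 5% CO₂. About 1 × 10⁶ cells per 10-cm plate were exposed to test compound (4 or 10 μM) for 0, 24, 48 or 72 h. Cells were spun down, PBS-washed, fixed overnight (12 h) in chilled 70% ethanol and PI-stained. Sub-G1, G0/G1, S and G2/M fractions were measured; mean ± S.D. of three experiments, untreated controls at each time.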

LN229 cells = assay: as above; type: cell-based, human; conditions: for G0-G1, percentage of cells: LN229, 4 μM
Method in brief: as §2

[4] = DPPH radical scavenging assay

| Compound | IC50 ([1]; A172, 72 h) | IC50 ([2]; LN229, 24 h) | IC50 ([2]; LN229, 48 h) | IC50 ([2]; LN229, 72 h) | IC50 ([3]; 48 h) | Percentage of antioxidant activity (DPPH) ([4]; 250 μM/mL) | Percentage of antioxidant activity (DPPH) ([4]; 500 μM/mL) | Percentage of antioxidant activity (DPPH) ([4]; 750 μM/mL) | Percentage of antioxidant activity (DPPH) ([4]; 1000 μM/mL) | further results |
| --- | --- | --- | --- | --- | --- | --- | --- | --- | --- | --- |
| CCCN(C)CCc1c[nH]c2ccccc12 [MPT, Methylprophyl tryptamine, reference compound] | 0.43 ± 0.09 µM | 0.448 ± 0.3 µM | 0.447 ± 0.01 µM | .44 ± 0.07 µM | 0.47 ± 0.04 µM |  |  |  |  | IC50 ([1]; A172, 48 h): 0.44 ± 0.13 µM; IC50 ([3]; 24 h): 0.49 ± 0.03 µM; IC50 ([3]; 72 h): 0.45 ± 0.04 µM |
| COc1ccc(C(c2c(O)c3ccccc3oc2=O)c2c(O)c3ccccc3oc2=O)cc1 [HL, 3,3′-[(4-methoxyphenyl)methanediyl]bis(4-hydroxy-2Hchromen-2-one)] | 0.95 µM | 9.55 µM | 1.78 ± 0.05 µM | 0.85 ± 0.07 µM | 0.64 ± 0.06 µM | 10.37 ± 0.08% | 15.12 ± 0.03% | 19.41 ± 0.02% | 25.62 ± 0.07% | IC50 ([1]; Homo sapiens, A 172, 24 h, A172, 24 h): 2.68 ± 0.19 µM; IC50 ([3]; Homo sapiens, Astrocyte, 24 h): 3.21 ± 0.04 µM; IC50 ([3]; Homo sapiens, Astrocyte, 72 h): 0.22 ± 0.04 µM; cell cycle arrest, phase (A172 cells; A172): cell cycle arrest was caused at G0/G1 phase; G0-G1, percentage of cells (A172 cells; 24 h): 67.66%; Sub G1, percentage of cells (A172 cells; 48 h): 6.48%; G0-G1, percentage of cells (A172 cells; 72 h): 59.23%; Sub G1, percentage of cells (A172 cells; 72 h): 4.55%; cell cycle arrest, phase (LN229 cells; LN229): arrested at G0/G1 phase; G0-G1, percentage of cells (LN229 cells; 24 h): 70.33%; G0-G1, percentage of cells (LN229 cells; 48 h): 61.70%; G0-G1, percentage of cells (LN229 cells; 72 h): 41.11% |
| O=C1O[C@H]([C@@H](O)CO)C(O)=C1O [Ascorbic acid, reference compound] |  |  |  |  |  | 74.08 ± 0.04% | 80.24 ± 0.01% | 85.79 ± 0.1% | 92.059 ± 0.08% |  |
